According to ChEMBL document CHEMBL1124553, “Brain-specific chemical delivery systems for beta-lactam antibiotics. In vitro and in vivo studies of some dihydropyridine and dihydroisoquinoline derivatives of benzylpenicillin in rats” (J Med Chem, 1989):

Tests used:
[1] = Half-life for disappearance of compound from dog whole blood; type: ADME, organism-based, Canis lupus familiaris
How it was run: (§1)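 Freshly collected whole blood, or 10% w/v brain homogenate in pH 7.4 phosphate buffer (ionic strength 0.15), was prewarmed to 37 °C. Compound was spiked from an 8 mM DMSO stock to 40 µM final. Timed samples were quenched in 8% DMSO/acetonitrile, centrifuged, filtered and analyzed by reversed-phase C8 HPLC with UV detection. K came from linear regression of log peak height versus time, with t1/2 derived from it. Values are mean ± SE of three determinations in different animal samples.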

[2] = Half-life for disappearance of compound from rat 10% brain homogenate; type: ADME; how it was run: as §1
[3] = Half-life for disappearance of compound from rat whole blood; type: ADME, organism-based; how it was run: as §1
Canis familiaris = species: Canis familiaris; experiment: Pseudo first-order rate constant (K) for disappearance of compound from dog whole blood; type: ADME, organism-based, Canis lupus familiaris; how it was run: as §1
Rattus norvegicus [4] = species: Rattus norvegicus; experiment: Pseudo first-order rate constant (K) for disappearance of compound from rat 10% brain homogenate; type: ADME
How it was run: (§2)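 Freshly collected whole blood (rat trunk blood; rabbit) or 10% w/v brain homogenate made in pH 7.4 phosphate buffer (μ = 0.15), prewarmed to 37 °C. Compound added from 8 mM DMSO stock to a final 40 μM. Timed 0.3 mL samples were quenched in 8% DMSO/acetonitrile, centrifuged, filtered and analysed by reversed-phase C8 HPLC-UV. K came from linear regression of log peak height versus time; n=3 animal samples.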

[5] = Pseudo first-order rate constant (K) for disappearance of compound from rat whole blood; type: ADME, tissue-based; how it was run: as §2
Rattus norvegicus [6] = experiment: Concentration of compound in rat blood after intravenous injection of 20 mg/kg benzyl-penicillin after 1 min; type: functional, organism-based; design: dose 20 mg/kg
How it was run: (§3)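 Male Sprague-Dawley rats (200-250 g), conscious, received 60 µmol/kg (equimolar to 20 mg/kg benzylpenicillin) by tail-vein injection. Benzylpenicillin K was given in water/ethanol/propylene glycol, and the delivery systems in ethanol:propylene glycol 7:3, at 20 mg/mL. Rats were decapitated at set times (4-6 per point), with trunk blood heparinized and brain, kidney, liver and lung frozen. Benzylpenicillin was measured by disk microbioassay (Bacillus subtilis ATCC 6633) after >5-volume sterile-water dilution or homogenization, against matrix calibration curves; assay limit 0.05 µg/mL.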

Rattus norvegicus [7] = experiment: Concentration of compound in rat blood after intravenous injection of 20 mg/kg benzyl-penicillin after 10 min; type: functional, organism-based; design: dose 20 mg/kg; how it was run: as §3
Rattus norvegicus [8] = experiment: Concentration of compound in rat blood after intravenous injection of 20 mg/kg benzyl-penicillin after 20 min; type: functional, organism-based; design: dose 20 mg/kg; how it was run: as §3
Rattus norvegicus [9] = experiment: Concentration of compound in rat blood after intravenous injection of 20 mg/kg benzyl-penicillin after 3 min; type: functional, organism-based; design: dose 20 mg/kg; how it was run: as §3
Rattus norvegicus [10] = experiment: Concentration of compound in rat blood after intravenous injection of 20 mg/kg benzyl-penicillin after 5 min; type: functional, organism-based; design: dose 20 mg/kg; how it was run: as §3
Rattus norvegicus [11] = experiment: Concentration of compound in rat brain after intravenous injection of 20 mg/kg benzyl-penicillin after 1 min; type: functional, organism-based; design: dose 20 mg/kg; how it was run: as §3
Rattus norvegicus [12] = experiment: Concentration of compound in rat brain after intravenous injection of 20 mg/kg benzyl-penicillin after 3 min; type: functional, organism-based; design: dose 20 mg/kg; how it was run: as §3
[13] = Half-life for disappearance of compound from human whole blood; type: ADME, organism-based; how it was run: as §1
[14] = Half-life for disappearance of compound from rabbit 10% brain homogenate; type: ADME, Oryctolagus cuniculus; how it was run: as §1
[15] = Half-life for disappearance of compound from rabbit whole blood; type: ADME, organism-based, Oryctolagus cuniculus; how it was run: as §1
Rattus norvegicus [16] = species: Rattus norvegicus; experiment: Half-life for disappearance of compound from rat whole blood; Compound was unstable; type: ADME, organism-based; conditions: in vitro; how it was run: as §1
Rattus norvegicus [17] = species: Rattus norvegicus; experiment: Pseudo first-order rate constant (K) for disappearance of compound from rat whole blood; Compound was unstable; type: ADME, organism-based; how it was run: as §2
Homo sapiens = species: Homo sapiens; experiment: Pseudo first-order rate constant (K) for disappearance of compound from human whole blood; type: ADME, organism-based; how it was run: as §1
Oryctolagus cuniculus [18] = species: Oryctolagus cuniculus; experiment: Pseudo first-order rate constant (K) for disappearance of compound from rabbit 10% brain homogenate; type: ADME; how it was run: as §2
Oryctolagus cuniculus [19] = species: Oryctolagus cuniculus; experiment: Pseudo first-order rate constant (K) for disappearance of compound from rabbit whole blood; type: ADME, organism-based; how it was run: as §2
Rattus norvegicus [20] = experiment: Concentration of compound in rat kidney after intravenous injection of 20 mg/kg benzyl-penicillin after 1 min; type: functional, organism-based; design: dose 20 mg/kg; how it was run: as §3
Rattus norvegicus [21] = experiment: Concentration of compound in rat kidney after intravenous injection of 20 mg/kg benzyl-penicillin after 20 min; type: functional, organism-based; design: dose 20 mg/kg; how it was run: as §3
Rattus norvegicus [22] = experiment: Concentration of compound in rat kidney after intravenous injection of 20 mg/kg benzyl-penicillin after 3 min; type: functional, organism-based; design: dose 20 mg/kg; how it was run: as §3
Rattus norvegicus [23] = experiment: Concentration of compound in rat kidney after intravenous injection of 20 mg/kg benzyl-penicillin after 40 min; type: functional, organism-based; design: dose 20 mg/kg; how it was run: as §3
Rattus norvegicus [24] = experiment: Concentration of compound in rat kidney after intravenous injection of 20 mg/kg benzyl-penicillin after 5 min; type: functional, organism-based; design: dose 20 mg/kg; how it was run: as §3
Rattus norvegicus [25] = experiment: Concentration of compound in rat kidney after intravenous injection of 20 mg/kg benzyl-penicillin after 60 min; type: functional, organism-based; design: dose 20 mg/kg; how it was run: as §3
Rattus norvegicus [26] = experiment: Concentration of compound in rat kidney after intravenous injection of 20 mg/kg benzyl-penicillin after 10 min; type: functional, organism-based; design: dose 20 mg/kg; how it was run: as §3
Rattus norvegicus [27] = experiment: Concentration of compound in rat liver after intravenous injection of 20 mg/kg benzyl-penicillin after 1 min; type: functional, organism-based; design: dose 20 mg/kg; how it was run: as §3
Rattus norvegicus [28] = experiment: Concentration of compound in rat liver after intravenous injection of 20 mg/kg benzyl-penicillin after 10 min; type: functional, organism-based; design: dose 20 mg/kg; how it was run: as §3
Rattus norvegicus [29] = experiment: Concentration of compound in rat liver after intravenous injection of 20 mg/kg benzyl-penicillin after 20 min; type: functional, organism-based; design: dose 20 mg/kg; how it was run: as §3
Rattus norvegicus [30] = experiment: Concentration of compound in rat liver after intravenous injection of 20 mg/kg benzyl-penicillin after 3 min; type: functional, organism-based; design: dose 20 mg/kg; how it was run: as §3
Rattus norvegicus [31] = experiment: Concentration of compound in rat liver after intravenous injection of 20 mg/kg benzyl-penicillin after 40 min; type: functional, organism-based; design: dose 20 mg/kg; how it was run: as §3
Rattus norvegicus [32] = experiment: Concentration of compound in rat liver after intravenous injection of 20 mg/kg benzyl-penicillin after 5 min; type: functional, organism-based; design: dose 20 mg/kg; how it was run: as §3
Rattus norvegicus [33] = experiment: Concentration of compound in rat blood after intravenous injection of 20 mg/kg benzyl-penicillin after 40 min; type: functional, organism-based; design: dose 20 mg/kg; how it was run: as §3
Rattus norvegicus [34] = experiment: Concentration of compound in rat blood after intravenous injection of 20 mg/kg benzyl-penicillin after 60 min; type: functional, organism-based; design: dose 20 mg/kg; how it was run: as §3
Rattus norvegicus [35] = experiment: Concentration of compound in rat brain after intravenous injection of 20 mg/kg benzyl-penicillin after 10 min; type: functional, organism-based; design: dose 20 mg/kg; how it was run: as §3
Rattus norvegicus [36] = experiment: Concentration of compound in rat brain after intravenous injection of 20 mg/kg benzyl-penicillin after 20 min; type: functional, organism-based; design: dose 20 mg/kg; how it was run: as §3
Rattus norvegicus [37] = experiment: Concentration of compound in rat brain after intravenous injection of 20 mg/kg benzyl-penicillin after 40 min; type: functional, organism-based; design: dose 20 mg/kg; how it was run: as §3
Rattus norvegicus [38] = experiment: Concentration of compound in rat brain after intravenous injection of 20 mg/kg benzyl-penicillin after 5 min; type: functional, organism-based; design: dose 20 mg/kg; how it was run: as §3
Rattus norvegicus [39] = experiment: Concentration of compound in rat liver after intravenous injection of 20 mg/kg benzyl-penicillin after 60 min; type: functional, organism-based; design: dose 20 mg/kg; how it was run: as §3
Rattus norvegicus [40] = experiment: Concentration of compound in rat lung after intravenous injection of 20 mg/kg benzyl-penicillin after 1 min; type: functional, organism-based; design: dose 20 mg/kg; how it was run: as §3
Rattus norvegicus [41] = experiment: Concentration of compound in rat lung after intravenous injection of 20 mg/kg benzyl-penicillin after 10 min; type: functional, organism-based; design: dose 20 mg/kg; how it was run: as §3
Rattus norvegicus [42] = experiment: Concentration of compound in rat lung after intravenous injection of 20 mg/kg benzyl-penicillin after 20 min; type: functional, organism-based; design: dose 20 mg/kg; how it was run: as §3
Rattus norvegicus [43] = experiment: Concentration of compound in rat lung after intravenous injection of 20 mg/kg benzyl-penicillin after 3 min; type: functional, organism-based; design: dose 20 mg/kg; how it was run: as §3
Rattus norvegicus [44] = experiment: Concentration of compound in rat lung after intravenous injection of 20 mg/kg benzyl-penicillin after 40 min; type: functional, organism-based; design: dose 20 mg/kg; how it was run: as §3
Rattus norvegicus [45] = experiment: Concentration of compound in rat lung after intravenous injection of 20 mg/kg benzyl-penicillin after 5 min; type: functional, organism-based; design: dose 20 mg/kg; how it was run: as §3
Rattus norvegicus [46] = experiment: Concentration of compound in rat lung after intravenous injection of 20 mg/kg benzyl-penicillin after 60 min; type: functional, organism-based; design: dose 20 mg/kg; how it was run: as §3
Rattus norvegicus [47] = experiment: Concentration of compound in rat brain after intravenous injection of 20 mg/kg benzyl-penicillin after 60 min; type: functional, organism-based; design: dose 20 mg/kg; how it was run: as §3

## CN1C=c2ccccc2=C(C(=O)NCCOC(=O)C2N3C(=O)C(NC(=O)Cc4ccccc4)C3SC2(C)C)C1 (stereo not given)
[1]
  half-life: 11.4 min
[2]
  half-life: 28.3 min
[3]
  half-life: 0.6 min
Canis familiaris
  K: 0.062 min⁻¹
Rattus norvegicus [4]
  K: 0.025 min⁻¹
[5]
  K: 1.083 min⁻¹
Rattus norvegicus [6]
  Concentration: 6.6 µg/mL
Rattus norvegicus [7]
  Concentration: 1.2 µg/mL
Rattus norvegicus [8]
  Concentration: 0.2 µg/mL
Rattus norvegicus [9]
  Concentration: 3 µg/mL
Rattus norvegicus [10]
  Concentration: 2.5 µg/mL
Rattus norvegicus [11]
  Concentration: 0.2 µg/mL
Rattus norvegicus [12]
  Concentration: 0.2 µg/mL

## CN1C=CCC(C(=O)OCCOC(=O)C2N3C(=O)C(NC(=O)Cc4ccccc4)C3SC2(C)C)=C1 (stereo not given)
[1]
  half-life: 4.1 min
[13]
  half-life: 16.2 min
[14]
  half-life: 4 min
[15]
  half-life: 0.8 min
[2]
  half-life: 2.4 min
Rattus norvegicus [16]
  T1/2: Unstable
Rattus norvegicus [17]
  K: Unstable
Canis familiaris
  K: 0.168 min⁻¹
Homo sapiens
  K: 0.043 min⁻¹
Oryctolagus cuniculus [18]
  K: 0.174 min⁻¹
Oryctolagus cuniculus [19]
  K: 0.903 min⁻¹
Rattus norvegicus [4]
  K: 0.296 min⁻¹
Rattus norvegicus [20]
  Concentration: 37.9 µg/mL
Rattus norvegicus [21]
  Concentration: 10.3 µg/mL
Rattus norvegicus [22]
  Concentration: 56.4 µg/mL
Rattus norvegicus [23]
  Concentration: 3.4 µg/mL
Rattus norvegicus [24]
  Concentration: 54.6 µg/mL
Rattus norvegicus [25]
  Concentration: 2.1 µg/mL
Rattus norvegicus [26]
  Concentration: 30.3 µg/mL
Rattus norvegicus [27]
  Concentration: 11.1 µg/mL
Rattus norvegicus [28]
  Concentration: 11.4 µg/mL
Rattus norvegicus [29]
  Concentration: 4.7 µg/mL
Rattus norvegicus [30]
  Concentration: 10.9 µg/mL
Rattus norvegicus [31]
  Concentration: 1.5 µg/mL
Rattus norvegicus [32]
  Concentration: 12.6 µg/mL
Rattus norvegicus [6]
  Concentration: 22.7 µg/mL
Rattus norvegicus [7]
  Concentration: 5.6 µg/mL
Rattus norvegicus [8]
  Concentration: 1.9 µg/mL
Rattus norvegicus [9]
  Concentration: 9 µg/mL
Rattus norvegicus [33]
  Concentration: 0.7 µg/mL
Rattus norvegicus [10]
  Concentration: 10.7 µg/mL
Rattus norvegicus [34]
  Concentration: 0.3 µg/mL
Rattus norvegicus [11]
  Concentration: 8.8 µg/mL
Rattus norvegicus [35]
  Concentration: 3.9 µg/mL
Rattus norvegicus [36]
  Concentration: 2.4 µg/mL
Rattus norvegicus [12]
  Concentration: 3.5 µg/mL
Rattus norvegicus [37]
  Concentration: 1.1 µg/mL
Rattus norvegicus [38]
  Concentration: 3.7 µg/mL
Rattus norvegicus [39]
  Concentration: 0.6 µg/mL
Rattus norvegicus [40]
  Concentration: 37.7 µg/mL
Rattus norvegicus [41]
  Concentration: 24.5 µg/mL
Rattus norvegicus [42]
  Concentration: 7.2 µg/mL
Rattus norvegicus [43]
  Concentration: 32.4 µg/mL
Rattus norvegicus [44]
  Concentration: 5 µg/mL
Rattus norvegicus [45]
  Concentration: 31.2 µg/mL
Rattus norvegicus [46]
  Concentration: 2.8 µg/mL
Rattus norvegicus [47]
  Concentration: 0.7 µg/mL
